Results taken from ChEMBL document CHEMBL4270555, “Synthesis and biological evaluation of magnolol derivatives as melatonergic receptor agonists with potential use in depression” (Eur J Med Chem, 2018).
Active and inactive are the calls of the source. No cut-off for these calls is given here.

Legend:
[1] = tested on: Mus musculus; test: Increase in norepinephrine level in Kunming mouse frontal cortex at 40 mg/kg, po treated for 7 days by HPLC-ECD analysis; assay type: functional, organism-based
In short: (§1)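 Male Kunming mice (18–20 g) given vehicle or 40 mg/kg for 7 days, then killed by cervical dislocation. Frontal cortex, hippocampus, striatum, hypothalamus and thalamus dissected on ice, homogenized in ice-cold 0.2 M perchloric acid with 0.1 mM EDTA, centrifuged 15,000 rpm, 20 min, 4 °C. Supernatant analysed by HPLC-ECD at +0.50 V; phosphate/octanesulfonate mobile phase pH 3.0 with 12% methanol. Levels in ng/g, mean ± SEM.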

[2] = target: T1, Melatonin receptor type 1B (Homo sapiens) (UniProt P49286); test: Agonist activity at human MT2 receptor expressed in HEK293 cells at 1 mM after 24 hrs by Fluo-8 dye-based calcium assay relative to control; assay type: functional, cell-based
T1 sequence (whole entry): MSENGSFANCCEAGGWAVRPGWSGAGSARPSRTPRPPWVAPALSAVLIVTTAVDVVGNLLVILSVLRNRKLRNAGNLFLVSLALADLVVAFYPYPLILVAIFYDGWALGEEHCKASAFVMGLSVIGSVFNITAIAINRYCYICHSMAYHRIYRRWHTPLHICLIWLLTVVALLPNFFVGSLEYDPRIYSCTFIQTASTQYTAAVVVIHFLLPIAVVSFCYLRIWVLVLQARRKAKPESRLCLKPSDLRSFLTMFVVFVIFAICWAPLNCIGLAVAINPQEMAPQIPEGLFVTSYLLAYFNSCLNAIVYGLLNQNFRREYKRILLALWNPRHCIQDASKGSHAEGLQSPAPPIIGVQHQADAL
In short: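 Fluo-8 calcium assay in HEK293 cells stably expressing human MT1 or MT2, seeded 4×10^4/well and incubated 24 h. Compounds tested at 1.00 mM, agomelatine positive control at 3.33 µM; fluorescence at ex 485/em 525 nm. Agonism expressed as mean ± SD, n = 3.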

[3] = tested on: Mus musculus; test: Toxicity in Kunming mouse assessed as effect in spontaneous locomotor activity by measuring total distance travelled at 10 to 40 mg/kg, po by open field test; assay type: organism-based; conditions: in vivo
In short: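 Male Kunming mice, 18–20 g, group-housed at 22 ± 2 °C on 12 h light/dark, given oral doses of 10, 20 or 40 mg/kg before behavioural testing. Each animal placed in the centre of a black open-field box (24 × 24 × 40 cm) for 30 s adaptation, then explored freely for 6 min. Line crossings and distance recorded. Mean ± SEM, n = 10.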

[4] = tested on: Mus musculus; test: Antidepressant activity in po dosed Kunming mouse assessed as decrease in immobility duration by forced swim test; assay type: functional, organism-based
In short: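 Male Kunming mice (18–20 g) given 10, 20 or 40 mg/kg orally; fluoxetine and agomelatine 20 mg/kg as references. Each mouse swam 6 min in a cylinder (25 × 15 cm) holding 10 cm of water at 25 ± 1 °C. Immobility over the last 4 min was scored by video tracking; n = 10, mean ± SEM versus vehicle.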

[5] = tested on: Mus musculus; test: Increase in 4-hydroxy-3-methoxyphenylacetic acid level in Kunming mouse hypothalamus at 40 mg/kg, po treated for 7 days by HPLC-ECD analysis; assay type: functional, organism-based; in short: as §1
[6] = tested on: Mus musculus; test: Increase in 3,4-dihydroxyphenylacetic acid level in Kunming mouse hypothalamus at 40 mg/kg, po treated for 7 days by HPLC-ECD analysis; assay type: functional, organism-based; in short: as §1
[7] = tested on: Mus musculus; test: Increase in ratio of 3,4-dihydroxyphenylacetic acid and 4-hydroxy-3-methoxyphenylacetic acid to dopamine level in Kunming mouse frontal cortex at 40 mg/kg, po treated for 7 days by HPLC-ECD analysis; assay type: functional, organism-based; in short: as §1
[8] = tested on: Rattus norvegicus; test: Toxicity in Sprague-Dawley rat assessed as change in behaviour at 2000 mg/kg, po measured continuously for first 4 hrs followed by measured every hour for next 24 hrs and at 6 hrs intervals for following 48 hrs post dose; assay type: organism-based; conditions: in vivo
In short: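 Followed OECD 425 in adult SD rats (180–220 g), three groups of six. Vehicle control received 0.5% CMC-Na orally; separate male and female groups received 2000 mg/kg orally. Endpoints observed: behaviour, breathing, cutaneous effects, sensory nervous system responses, gastrointestinal effects and deaths.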

[9] = Drug metabolism in Sprague-Dawley rat plasma assessed as (2S,3S,4S,5R,6S)-3,4,5-trihydroxy-6-(5-(1-hydroxyallyl)-5'-(1-hydroxypropyl)-2'-((2S,3R,4S,5S,6R)-3,4,5-trihydroxy-6-(hydroxymethyl)tetrahydro-2H-pyran-2-yloxy)biphenyl-2-yloxy)tetrahydro-2H-pyran-2-carboxylic acid formation at 100 mg/kg, po by UPLC-IT-TOF-MS analysis; assay type: ADME, organism-based; conditions: in vivo
In short: (§2)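 Rats (n = 6) housed in metabolic cages received 100.0 mg/kg orally; controls received 0.5% CMC-Na. Plasma, urine and faeces were collected and analyzed by LC-IT-TOF-MS on a C18 column at 30 °C. Gradient 5–100% acetonitrile with 0.05% formic acid over 18 min at 0.2 mL/min; positive and negative ion MS/MS.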

[10] = Drug metabolism in Sprague-Dawley rat feces assessed as 2'-hydroxy-5'-(1-hydroxyallyl)-5-propylbiphenyl-2-yl hydrogen sulfate formation at 100 mg/kg, po by UPLC-IT-TOF-MS analysis; assay type: ADME, organism-based; conditions: in vivo; in short: as §2
[11] = Drug metabolism in Sprague-Dawley rat plasma assessed as (2S,3S,4S,5R,6S)-3,4,5-trihydroxy-6-(5-(1-hydroxyallyl)-5'-(2-hydroxypropyl)-2'-methoxybiphenyl-2-yloxy)tetrahydro-2H-pyran-2-carboxylic acid formation at 100 mg/kg, po by UPLC-IT-TOF-MS analysis; assay type: ADME, organism-based; conditions: in vivo; in short: as §2
[12] = Drug metabolism in Sprague-Dawley rat feces assessed as (2S,3S,4S,5R,6S)-3,4,5-trihydroxy-6-(5-(1-hydroxyallyl)-5'-(2-hydroxypropyl)-2'-methoxybiphenyl-2-yloxy)tetrahydro-2H-pyran-2-carboxylic acid formation at 100 mg/kg, po by UPLC-IT-TOF-MS analysis; assay type: ADME, organism-based; conditions: in vivo; in short: as §2
[13] = Drug metabolism in Sprague-Dawley rat plasma assessed as 5'-acryloyl-2'-hydroxy-5-propionylbiphenyl-2-yl hydrogen sulfate formation at 100 mg/kg, po by UPLC-IT-TOF-MS analysis; assay type: ADME, organism-based; conditions: in vivo
In short: (§3)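 Male/unspecified SD rats (n = 6) housed individually in metabolic cages, dosed orally at 100.0 mg/kg; controls given 0.5% CMC-Na orally. Plasma, urine and faeces collected. LC-IT-TOF-MS on C18 column at 30 °C, formic acid (0.05%) water/acetonitrile gradient 5–100% B over 18 min, 0.2 mL/min; positive and negative ion modes with automatic MS/MS.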

[14] = Drug level in Sprague-Dawley rat urine at 100 mg/kg, po by UPLC-IT-TOF-MS analysis; assay type: ADME, organism-based; conditions: in vivo; in short: as §2
[15] = Drug metabolism in Sprague-Dawley rat plasma assessed as 5,5'-diallyl-2'-hydroxybiphenyl-2-yl hydrogen sulfate formation at 100 mg/kg, po by UPLC-IT-TOF-MS analysis; assay type: ADME, organism-based; conditions: in vivo; in short: as §3
[16] = Drug metabolism in Sprague-Dawley rat urine assessed as 5,5'-diallyl-2'-hydroxybiphenyl-2-yl hydrogen sulfate formation at 100 mg/kg, po by UPLC-IT-TOF-MS analysis; assay type: ADME, organism-based; conditions: in vivo; in short: as §3
[17] = Drug metabolism in Sprague-Dawley rat feces assessed as 5,5'-diallyl-2'-hydroxybiphenyl-2-yl hydrogen sulfate formation at 100 mg/kg, po by UPLC-IT-TOF-MS analysis; assay type: ADME, organism-based; conditions: in vivo; in short: as §2

For `C=CCc1ccc(O)c(-c2cc(CC=C)ccc2O[C@@H]2O[C@H](CO)[C@@H](O)[C@H](O)[C@H]2O)c1`, the Activity [1] was “Active”, the Activity [2] was 151% and the Activity [3] was “Non-Toxic”. The Activity [4] was “Dose-dependent effect”, the Activity [5] was “Active” and the Activity [6] was “Active”. For the same compound, the Activity [7] was “Active”, the Activity [8] was “Non-Toxic” and the Drug metabolism [9] was “Metabolite_Notdetected”. For the same compound, the Drug metabolism [10] was “Metabolite_Detected”, the Drug metabolism [11] was “Metabolite_Notdetected” and the Drug metabolism [12] was “Metabolite_Notdetected”. For the same compound, the Drug metabolism [13] was “Metabolite_Notdetected”, the Drug uptake [14] was “Not Active” and the Drug metabolism [15] was “Metabolite_Notdetected”. The Drug metabolism [16] was “Metabolite_Notdetected” and the Drug metabolism [17] was “Metabolite_Detected”.
